Activity calls are given as the source filed them.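 The calls were made as follows, unless noted: active = viability at or under a set limit in both replicates, limit being median viability minus 3 SD (cut at about 48% in these data, passing the limit was not always enough); inconclusive = at or under the limit in just one replicate; inactive = at or above the limit in both replicates.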
Assays:
[1] = Her2 expression decrease, cell viability multiplex – SKBR3 breast tumor cells, AlphaScreen, ATP viability, primary screen (AID 461;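 active = Her2 level under about 52% in both replicate screens, with viability over 70% of control, limit read from the data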;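 as to Her2 level: lower value means less Her2 protein in the cells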;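 as to viability: percent of carrier control wells set as 100% viability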); conditions: SKBR3 Her2 protein level, 18-24 h, measured here: SKBR3 viability, ATP luminescence, at 10 µM
[2] = target: Receptor tyrosine-protein kinase erbB-2 (Homo sapiens) (UniProt P04626); assay: as above; conditions: 18-24 h, at 10 µM, stronger effect = lower value
Receptor tyrosine-protein kinase erbB-2 (Homo sapiens), sequence (P04626 whole entry, looked up): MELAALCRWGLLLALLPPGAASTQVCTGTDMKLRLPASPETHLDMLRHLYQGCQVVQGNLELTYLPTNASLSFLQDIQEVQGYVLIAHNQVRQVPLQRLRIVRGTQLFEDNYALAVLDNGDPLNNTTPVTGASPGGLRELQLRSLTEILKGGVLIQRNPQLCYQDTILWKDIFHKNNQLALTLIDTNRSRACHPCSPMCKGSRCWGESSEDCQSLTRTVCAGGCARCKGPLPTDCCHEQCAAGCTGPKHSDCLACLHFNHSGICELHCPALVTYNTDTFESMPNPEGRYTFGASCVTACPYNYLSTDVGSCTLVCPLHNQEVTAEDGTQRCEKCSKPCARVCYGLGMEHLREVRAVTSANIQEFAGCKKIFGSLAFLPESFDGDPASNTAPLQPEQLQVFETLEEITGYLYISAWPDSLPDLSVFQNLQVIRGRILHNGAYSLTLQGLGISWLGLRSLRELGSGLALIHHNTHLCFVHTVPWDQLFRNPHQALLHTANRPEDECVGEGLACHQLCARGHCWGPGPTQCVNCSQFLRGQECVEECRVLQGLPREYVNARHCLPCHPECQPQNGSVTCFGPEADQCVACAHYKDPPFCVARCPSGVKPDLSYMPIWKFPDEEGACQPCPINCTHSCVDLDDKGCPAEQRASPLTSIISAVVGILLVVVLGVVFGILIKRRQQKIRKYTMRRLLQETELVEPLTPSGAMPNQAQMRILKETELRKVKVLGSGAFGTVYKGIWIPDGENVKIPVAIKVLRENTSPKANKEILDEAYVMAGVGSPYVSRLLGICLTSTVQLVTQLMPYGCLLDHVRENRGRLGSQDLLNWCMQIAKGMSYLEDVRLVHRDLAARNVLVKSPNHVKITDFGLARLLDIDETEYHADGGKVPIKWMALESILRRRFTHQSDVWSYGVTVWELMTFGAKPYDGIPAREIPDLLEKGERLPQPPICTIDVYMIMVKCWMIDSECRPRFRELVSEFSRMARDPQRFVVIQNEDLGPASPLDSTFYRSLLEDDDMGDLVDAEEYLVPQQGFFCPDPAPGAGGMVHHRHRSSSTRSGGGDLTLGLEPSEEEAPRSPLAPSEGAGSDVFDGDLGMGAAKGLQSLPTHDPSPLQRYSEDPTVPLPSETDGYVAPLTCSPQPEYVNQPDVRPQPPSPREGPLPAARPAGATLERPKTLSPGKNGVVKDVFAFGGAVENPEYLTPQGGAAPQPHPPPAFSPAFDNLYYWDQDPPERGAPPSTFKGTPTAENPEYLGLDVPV

[3] = reduced viability of SK-BR-3 breast cancer cells – cell-based, 24 h, human, pilot screen (AID 572;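 active = viability at or below 10% of carrier control in both of two separate runs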;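 also: compound exposure lasted between 18 and 24 h rather than exactly 24 h; 100% = carrier-treated control wells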); conditions: SK-BR-3 viability, CellTiter-Glo luminescence, at 10 µM, stronger effect = lower value
[4] = HUVEC growth inhibition – cell-based, human, primary screen (AID 575;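 active = viability at or below 30% in both replicate assays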;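 also: 100% = median of untreated cell wells with 0.1% DMSO on each plate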); conditions: HUVEC proliferation, CellTiter-Glo luminescence, 72 h; at 10 µM; stronger effect = lower value
Outline: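 Assay system: Primary human umbilical vein endothelial cells | Quantity: 1250 cells per well | Medium: Supplemented EBM, 2% fetal bovine serum | Detection: CellTiter-Glo luminescence measuring cellular ATP | Read-out: % viability vs DMSO wells | Plate: Collagen-coated 384-well format | Times: 72 h exposure, 37 °C, 5% CO2, 30 min RT equilibration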

[5] = H69AR cell proliferation blockers – human, duplicate replicates, primary screen (AID 580); conditions: H69AR lung tumor cells viability, ATP luminescence, 72 h; at 10 µM; stronger effect = lower value;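 also: 100% = mean luminescence of untreated wells and 0% = no signal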
[6] = MRP1 drug-resistance reversers in H69AR cells – cell-based, doxorubicin co-treatment, pilot screen (AID 601;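 active = viability loss from added drug above about 55%, and viability with drug at most 40%, in both replicates, limit read from the data, passing the limit was not always enough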); conditions: CellTiter-Glo, 72 h, at 10 µM; for differential viability (reversal): stronger effect = higher value
[7] = yeast transport mutant growth inhibition pilot in 384-well plates, post-Golgi transport modulator project (AID 636; in the data active = inhibition above about 31%); conditions: absorbance 615 nm, about 18 h, stronger effect = higher value
[8] = growth suppression of yeast trafficking mutant, preliminary HTS, modulators of trafficking downstream of Golgi apparatus project, 1536-format plate, OD 615 nm (AID 637; in the data active = inhibition above about 30%); conditions: yeast transport mutant growth, absorbance 615 nm, 18 h; stronger effect = higher value
[9] = H69AR cells + 2 uM doxorubicin, measured here: viability with 2 uM doxorubicin, stronger effect = lower value
[10] = H69AR cells, compound alone cytotoxicity

Row | Compound | viability [1] | Her2 level [2] | viability [3] | viability [4] | viability [5] | differential viability (reversal) ([6]; H69AR cells + 2 uM doxorubicin) | viability [6, 9] | viability [6, 10] | inhibition [7] | inhibition [8]
1 | CC(=O)Nc1ccc2c(c1)nc(CCNC(=O)c1ccccc1)n2C | 90.5% | 89% (inactive) | 90.5% (inactive) | 110% (inactive) | 102% (inactive) | 15.8% (inactive) | 85.7% | 102% | -8.36% (inactive) | -1.43% (inactive)
2 | Cc1ccc(S(=O)(=O)N2CCCC2C(=O)OCc2nc3ccccc3s2)cc1 (stereo not given) | 85.5% | 80.5% (inactive) | 85.5% (inactive) | 79.7% (inactive) | 99.2% (inactive) | 0.14% (inactive) | 99.1% | 99.2% | -7.95% (inactive) | -5.4% (inactive)
3 | O=C(OCc1nnc(-c2ccccc2)o1)c1ccc(S(=O)(=O)NCc2ccco2)cc1 | 99.5% | 98% (inactive) | 99.5% (inactive) | 99.6% (inactive) | 53.6% (inactive) | -6.69% (inactive) | 60.3% | 53.6% | -4.87% (inactive) | -6.36% (inactive)
4 | CCN(CC)CCCn1c(=S)[nH]c2cc(Cl)ccc2c1=O | 101% | 96% (inactive) | 101% (inactive) | 106% (inactive) | 97% (inactive) | 6.63% (inactive) | 90.4% | 97% | -6.27% (inactive) | 1.8% (inactive)
5 | O=C(NCCCN1CCOCC1)C1CC(=O)N(CCc2ccccc2)C1 (stereo not given) | 104% | 89% (inactive) | 104% (inactive) | 84.1% (inactive) | 94.8% (inactive) | 7.94% (inactive) | 86.9% | 94.8% | -3.68% (inactive) | -1.29% (inactive)
6 | CC1(C)CC(=O)c2cc(OCC(=O)NCCCN3CCN(c4ccccc4F)CC3)ccc2O1 | 81% | 85.5% (inactive) | 81% (inactive) | 59.3% (inactive) | 80% (inactive) | -5.98% (inactive) | 86% | 80% | -4.61% (inactive) | -3.45% (inactive)
7 | CC1(C)OC(=O)C(=CNC(CCC(N)=O)C(=O)O)C(=O)O1 (stereo not given) | 100% | 110% (inactive) | 100% (inactive) | 109% (inactive) | 86.2% (inactive) | -14.4% (inactive) | 101% | 86.2% | 6.49% (inactive) | 5.4% (inactive)
8 | C=CCC(NCc1ccco1)c1ccc(OC)cc1OC (stereo not given) | 96% | 98.5% (inactive) | 96% (inactive) | 99.1% (inactive) | 93% (inactive) | 7.67% (inactive) | 85.3% | 93% | -4.08% (inactive) | 0.36% (inactive)
9 | CCOC(=O)C1=C(C)Nc2ncnn2C1c1cc(OC)ccc1OC (stereo not given) | 92.5% | 84.5% (inactive) | 92.5% (inactive) | 84.6% (inactive) | 81.8% (inactive) | 0.51% (inactive) | 81.3% | 81.8% | -6.22% (inactive) | 1.17% (inactive)
10 | CCOC(=O)C1CCN(C(=O)CSc2n[nH]c(=O)[nH]c2=O)CC1 | 109% | 90% (inactive) | 109% (inactive) | 94.6% (inactive) | 102% (inactive) | 5.61% (inactive) | 96.7% | 102% | -8.51% (inactive) | 3.67% (inactive)
11 | Cc1nc(SCCC(=O)O)c2ccccc2n1 | 98% | 108% (inactive) | 98% (inactive) | 88.4% (inactive) | 85.9% (inactive) | 1.88% (inactive) | 84% | 85.9% | -0.26% (inactive) | -0.5% (inactive)
12 | CN(C=C1C(=O)CC(C)(C)CC1=O)CCN1CCNCC1 | 120% | 102% (inactive) | 120% (inactive) | 90.3% (inactive) | 96% (inactive) | 10.2% (inactive) | 85.8% | 96% | -4.21% (inactive) | 2.13% (inactive)
13 | Cc1nc2ccccc2c(=O)n1/N=C/c1ccncc1 | 95% | 99.5% (inactive) | 95% (inactive) | 105% (inactive) | 103% (inactive) | 12.4% (inactive) | 91.1% | 103% | -6.13% (inactive) | -1.94% (inactive)
14 | CCOC(=O)c1c(-c2ccc(C)o2)csc1NC(=O)COC(=O)c1cccs1 | 93% | 87.5% (inactive) | 93% (inactive) | 69.3% (inactive) | 84.4% (inactive) | 5.23% (inactive) | 79.2% | 84.4% | 1.3% (inactive) | -3.77% (inactive)
15 | COCCNC(=O)C(c1ccncc1)N(C(=O)Cn1nnc2ccccc21)c1ccc(OC)cc1 (stereo not given) | 96% | 73.5% (inactive) | 96% (inactive) | 97.7% (inactive) | 104% (inactive) | 9.12% (inactive) | 95.1% | 104% | -7.03% (inactive) | 8.03% (inactive)
16 | CCCN1C2CCCC1CC(NC(=O)c1ccccc1F)C2 (stereo not given) | 99% | 96.5% (inactive) | 99% (inactive) | 94.2% (inactive) | 106% (inactive) | 19.6% (inactive) | 86% | 106% | -4.93% (inactive) | 5.4% (inactive)

Source: PubChem BioAssay
